Experiment [1] concerns MCF7. The experiment can be described thus: Antiproliferative activity against human MCF7 cells after 72 hrs relative to 1-alpha,25-(OH)2-D3. It counts as functional. A digest of the protocol: (§1)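 MCF-7 breast cancer cells (ATCC) incubated 72 h with a range of concentrations of analogues, reference 1α,25-(OH)2-D3 or vehicle. Proliferation read as [3H]thymidine incorporation.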

The target of experiment [2] is T1, Vitamin D3 receptor (Sus scrofa) (UniProt A3RGC1).
T1 sequence (whole entry): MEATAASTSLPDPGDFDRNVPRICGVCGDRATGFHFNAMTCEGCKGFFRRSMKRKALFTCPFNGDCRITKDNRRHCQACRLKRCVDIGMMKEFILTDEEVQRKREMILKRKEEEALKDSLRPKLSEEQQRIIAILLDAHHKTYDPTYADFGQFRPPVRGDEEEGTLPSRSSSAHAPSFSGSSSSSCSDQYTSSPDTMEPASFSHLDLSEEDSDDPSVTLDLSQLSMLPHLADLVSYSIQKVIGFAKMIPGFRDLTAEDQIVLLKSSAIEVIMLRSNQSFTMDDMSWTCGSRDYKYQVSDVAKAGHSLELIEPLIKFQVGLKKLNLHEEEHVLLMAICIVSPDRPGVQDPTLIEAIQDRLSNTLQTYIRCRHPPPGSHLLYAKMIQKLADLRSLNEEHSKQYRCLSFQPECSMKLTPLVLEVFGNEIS
The experiment can be described thus: Displacement of [3H]1-alpha,25-(OH)2-D3 from VDR in pig intestinal mucosa relative to 1-alpha,25-(OH)2-D3. Format: tissue-based. A digest of the protocol:
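Competitive binding using high-speed supernatant of intestinal mucosa homogenates from normal pigs, competing against [3H]-1α,25-(OH)2-D3. Relative affinity taken from the concentration displacing 50% of tracer, with 1α,25-(OH)2-D3 set at 100%.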

In experiment [3] the target is T2, Vitamin D-binding protein (Homo sapiens) (UniProt P02774).
T2 sequence (whole entry): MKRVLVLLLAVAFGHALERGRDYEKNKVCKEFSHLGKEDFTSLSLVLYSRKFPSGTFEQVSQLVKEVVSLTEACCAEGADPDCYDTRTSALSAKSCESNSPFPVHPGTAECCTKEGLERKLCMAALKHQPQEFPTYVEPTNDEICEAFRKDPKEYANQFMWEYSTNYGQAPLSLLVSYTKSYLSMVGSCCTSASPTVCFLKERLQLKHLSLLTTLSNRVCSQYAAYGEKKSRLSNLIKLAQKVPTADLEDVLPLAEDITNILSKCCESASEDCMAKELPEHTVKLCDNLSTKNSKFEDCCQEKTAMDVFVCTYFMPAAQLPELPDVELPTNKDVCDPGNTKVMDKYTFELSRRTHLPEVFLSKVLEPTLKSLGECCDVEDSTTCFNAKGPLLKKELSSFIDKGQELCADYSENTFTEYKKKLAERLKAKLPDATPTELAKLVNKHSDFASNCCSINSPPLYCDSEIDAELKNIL
The experiment can be described thus: Binding affinity to human DBP relative to 1-alpha,25-(OH)2-D3.

The test system of experiment [4] is MCF7. The experiment can be described thus: Antiproliferative activity against human MCF7 cells at 1 uM after 72 hrs relative to 1-alpha,25-(OH)2-D3. It counts as functional. The conditions noted are these: MCF7, 72 h. A digest of the protocol:
as §1

Experimental findings from ChEMBL document CHEMBL1147961, “Synthesis and biological evaluation of new 6-s-cis locked 1,2,25-trihydroxyprevitamin D3 analogues” (2007) are described below.

Usually inhibition stands for how much of the control response was suppressed. A higher inhibition goes with strong suppression.

On to `C[C@H](CCCC(C)(C)O)[C@H]1CC[C@H]2C(/C=C\C3=C[C@@H](O)[C@@H](O)[C@H](O)C3)=CCC[C@]12C`, for which the Activity in the experiment on MCF7 [1] amounted to 2%; in experiment [2], 0.2%; in experiment [3], 4%.

Consider `C[C@H](CCCC(C)(C)O)[C@H]1CC[C@H]2C(/C=C\C3=C[C@H](O)[C@@H](O)[C@H](O)C3)=CCC[C@]12C`, for which the Activity in the experiment with MCF7 [1] was 0%; in experiment [2], less than 0.1%; in experiment [3] it was 2%.

Regarding `C[C@H](CCCC(C)(C)O)[C@H]1CC[C@H]2C(/C=C\C3=C[C@@H](O)[C@@H](O)[C@@H](O)C3)=CCC[C@]12C`, the Activity in the experiment with MCF7 [1] was 0%; in experiment [2] it was less than 0.1%; in experiment [3] it was 7%.

Regarding `C[C@H](CCCC(C)(C)O)[C@H]1CC[C@H]2C(/C=C\C3=C[C@@H](O)[C@H](O)[C@H](O)C3)=CCC[C@]12C`, the Activity in the experiment on MCF7 [1] is 6%; in experiment [2] it was 2%; in experiment [3], 8%. This molecule also registered an inhibition at 1 µM in the experiment on MCF7 [4] of 70%.
